Measured values published in ChEMBL document CHEMBL5352422, “Development of l-Dopa-containing diketopiperazines as blood-brain barrier shuttle” (Eur J Med Chem, 2022).
Activity calls are given as the source filed them. No cut-off for these calls is given here.

Key:
[1] = Genotoxicity in human Lymphocyte assessed as sister chromatid exchange measured per cells at 500 nM incubated for 72 hrs giemsa staining based fluorescence method (reference value: 6.6 to 14.3); format: toxicity, cell-based; details: 0.5 µM
[2] = Stability of the compound in phosphate buffer assessed as chemical hydrolysis by measuring half life at pH 7.4; format: physicochemical
In short: (§1)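 Chemical hydrolysis at 37 °C in hydrochloric acid buffer pH 1.2 or phosphate buffer pH 7.4. Remaining compound followed by HPLC with UV detection. t1/2 and k_obs are means of three experiments ± SD.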

PC-12 [3] = experiment: Upregulation of xCT expression in MPP+ induced rat PC-12 cells at 100 nM pretreated with compound for 24 hrs followed by MPP+ stimulation and measured after 6 hrs; format: functional, cell-based; details: time 30.0 hrs
In short: (§2)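 PC12 cells pretreated 24 h with compound, then exposed to 25 μM MPP+ for 6 h. mRNA quantified by real-time PCR (95 °C 3 min, then 40 cycles of 95 °C 10 s and 62 °C 30 s), samples in triplicate. Values normalized to β-actin, expressed as 2^-ΔΔCt with untreated cells set to 1.0. n = 3.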

[4] = Genotoxicity in human Lymphocyte assessed as micronuclei formation measured per 1000 cells at 100 nM incubated for 72 hrs giemsa staining based analysis (reference value: 4.5 to 17.9); format: toxicity, cell-based; details: 0.1 µM
In short: (§3)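 Human whole-blood lymphocyte cultures with phytohemagglutinin, incubated with compound for 72 h at 37 °C. Cytochalasin B added at 44 h. Cells fixed in ice-cold methanol/acetic acid 1:1, cytospun, Giemsa-stained. At least 1000 binucleated lymphocytes per concentration scored for micronuclei by one observer.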

PC-12 [5] = experiment: Cytoprotective activity against MPP+ induced cell death in rat PC-12 cells at 10 to 500 nM preincubated with compound for 24 hrs followed by MPP+ exposure for 24 hrs by MTT assay; format: functional, cell-based; details: dose 10-500 nM, time 48.0 hrs
In short: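 PC12 cells in RPMI with horse and fetal calf serum on polylysine-coated flasks. Pretreated 24 h with compound (10–500 nM), then 25 µM MPP+ for a further 24 h. MTT formazan solubilized in SDS/HCl, read at 550 nm. Expressed as % of untreated control absorbance; n = 3, mean ± SD.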

[6] = Induction of DNA damage in rat Cerebral cortex cell assessed as total DNA damage score at 250 nM incubated for 24 hrs by Comet assay (reference value: 36.8 to 89.2); format: functional, Cerebral cortex neuron
[7] = Genotoxicity in human Lymphocyte assessed as sister chromatid exchange measured per cells at 100 nM incubated for 72 hrs giemsa staining based fluorescence method (reference value: 6.6 to 14.3); format: toxicity, cell-based; details: 0.1 µM
[8] = Genotoxicity in human Lymphocyte assessed as sister chromatid exchange measured per cells at 10 nM incubated for 72 hrs giemsa staining based fluorescence method (reference value: 6.6 to 14.3); format: toxicity, cell-based; details: 0.01 µM
[9] = Antioxidant activity against rat Cerebral cortex cell assessed as trolox equivalent of total antioxidant capacity at 50 nM incubated for 24 hrs (14.7 to 27.5 mmolequiv/L ); format: functional, Cerebral cortex neuron
[10] = Induction of DNA damage in Primary human whole blood cell assessed as total DNA damage score at 100 nM incubated for 24 hrs by Comet assay (reference value: 35.4 to 77.9); format: functional
[11] = Antioxidant activity against Primary human whole blood cell assessed as H2O2 equivalent of total oxidative stress at 50 nM incubated for 24 hrs (0.6 to 1.9 micromolequiv/L); format: functional
PC-12 [12] = experiment: Upregulation of Gpx expression in MPP+ induced rat PC-12 cells at 100 nM pretreated with compound for 24 hrs followed by MPP+ stimulation and measured after 6 hrs; format: functional, cell-based; details: time 30.0 hrs; in short: as §2
[13] = Induction of DNA damage in Primary human whole blood cell assessed as 8-OH-dG adducts formation at 50 nM incubated for 24 hrs by […] (reference value: 0.12 to 2.21 pg/ml); format: functional
[14] = Partition coefficient, logP of the compound by HPLC-UV analysis; format: physicochemical; details: octanol/water
[15] = Genotoxicity in human Lymphocyte assessed as micronuclei formation measured per 1000 cells at 50 nM incubated for 72 hrs giemsa staining based analysis (reference value: 4.5 to 17.9); format: toxicity, cell-based; details: 0.05 µM; in short: as §3
PC-12 [16] = experiment: Upregulation of GCLM expression in MPP+ induced rat PC-12 cells at 100 nM pretreated with compound for 24 hrs followed by MPP+ stimulation and measured after 6 hrs; format: functional, cell-based; details: time 30.0 hrs; in short: as §2
[17] = Induction of DNA damage in rat Cerebral cortex cell assessed as 8-OH-dG adducts formation at 250 nM incubated for 24 hrs by […] (reference value: 0.14 to 1.92 pg/ml); format: functional, Cerebral cortex neuron
[18] = Stability of the compound in stimulated intestinal fluid at 40 mg/ml pancreatin by measuring observed rate constant measured upto 180 mins by HPLC analysis; format: ADME; details: simulated gi fluid, 3 h
In short: (§4)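 USP simulated intestinal fluid containing pancreatin, in a 37 °C shaking water bath. Samples at 0, 60, 120 and 180 min were quenched with ice-cold acetonitrile containing 0.5% formic acid, centrifuged at 4 °C for 10 min, filtered and analyzed by HPLC. Means of three experiments ± SD.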

[19] = Antioxidant activity against rat Cerebral cortex cell assessed as H2O2 equivalent of total oxidative stress at 100 nM incubated for 24 hrs (0.7 to 2.3 micromolequiv/L); format: functional, Cerebral cortex neuron
[20] = Antioxidant activity against rat Cerebral cortex cell assessed as trolox equivalent of total antioxidant capacity at 500 nM incubated for 24 hrs (14.7 to 27.5 mmolequiv/L ); format: functional, Cerebral cortex neuron
[21] = Stability of the compound in stimulated intestinal fluid at 40 mg/ml pancreatin by measuring half life measured upto 180 mins by HPLC analysis; format: ADME; details: simulated intestinal fluid with pancreatin; in short: as §4
PC-12 [22] = experiment: Upregulation of GR expression in MPP+ induced rat PC-12 cells at 100 nM pretreated with compound for 24 hrs followed by MPP+ stimulation and measured after 6 hrs; format: functional, cell-based; details: time 30.0 hrs; in short: as §2
[23] = Stability of the compound in hydrochloric acid buffer assessed as chemical hydrolysis by measuring half life at pH 1.2; format: physicochemical; in short: as §1
[24] = Antioxidant activity against rat Cerebral cortex cell assessed as H2O2 equivalent of total oxidative stress at 250 nM incubated for 24 hrs (0.7 to 2.3 micromolequiv/L); format: functional, Cerebral cortex neuron
[25] = Induction of DNA damage in Primary human whole blood cell assessed as total DNA damage score at 250 nM incubated for 24 hrs by Comet assay (reference value: 35.4 to 77.9); format: functional

| Structure (SMILES) | Activity [1] | half-life [2] | Activity [4] | Activity (PC-12 [5]) | Activity [6] | Activity [7] | Activity [8] | Activity [9] | Activity [10] | Activity [11] | Activity [13] | logP [14] | Activity [15] | Activity [17] | Activity [19] | Activity [20] | half-life [23] | Activity [24] | Activity [25] | further results |
| --- | --- | --- | --- | --- | --- | --- | --- | --- | --- | --- | --- | --- | --- | --- | --- | --- | --- | --- | --- | --- |
| C#CCSC[C@H]1NC(=O)[C@H](Cc2ccc(OC(C)=O)c(OC(C)=O)c2)NC1=O | 6.9 | 2850 min | 4.9 | Active | 37.6 | 6.6 | 6.5 | 15.5 mmolequiv/L | 35.6 | 0.6 umolequiv/L | 0.11 pg/mL | 0.35 | 4.8 | 0.14 pg/mL | 0.6 umolequiv/L | 14.8 mmolequiv/L | 5.56 days | 0.6 umolequiv/L | 35.9 | Activity (PC-12 [3]): Active; Activity (PC-12 [12]): Active; Activity (PC-12 [16]): Active; Kobs [18]: 0.27 h⁻¹; half-life [21]: 154 min; Activity (PC-12 [22]): Active |
| C=CCSC[C@H]1NC(=O)[C@H](Cc2ccc(OC(C)=O)c(OC(C)=O)c2)NC1=O | 7 | 1860 min | 5 | Active | 37.4 | 6.9 | 6.8 | 14.3 mmolequiv/L | 35.5 | 0.7 umolequiv/L | 0.12 pg/mL | 0.68 | 4.9 | 0.15 pg/mL | 0.7 umolequiv/L | 14.9 mmolequiv/L | 0.787 days | 0.7 umolequiv/L | 35.7 | – |
